Reference: ChEMBL document CHEMBL5154684 (J Med Chem, 2022)
The source made the active and inactive calls. The rule behind the calls is not given here.

Assays:
[1] = target: T1, Nuclear factor erythroid 2-related factor 2 (Homo sapiens) (UniProt Q16236); experiment: Activation of Nrf2 transcriptional activity in HEK293T cells transfected with TK-Renilla reporter vector and cotransfected with ARE-LUC vector measured after 16 hrs by dual-luciferase reporter gene assay; format: cell-based; details: filed as activator, dose 6-60 µM, DDE = dose-dependent effect
T1 sequence (whole entry): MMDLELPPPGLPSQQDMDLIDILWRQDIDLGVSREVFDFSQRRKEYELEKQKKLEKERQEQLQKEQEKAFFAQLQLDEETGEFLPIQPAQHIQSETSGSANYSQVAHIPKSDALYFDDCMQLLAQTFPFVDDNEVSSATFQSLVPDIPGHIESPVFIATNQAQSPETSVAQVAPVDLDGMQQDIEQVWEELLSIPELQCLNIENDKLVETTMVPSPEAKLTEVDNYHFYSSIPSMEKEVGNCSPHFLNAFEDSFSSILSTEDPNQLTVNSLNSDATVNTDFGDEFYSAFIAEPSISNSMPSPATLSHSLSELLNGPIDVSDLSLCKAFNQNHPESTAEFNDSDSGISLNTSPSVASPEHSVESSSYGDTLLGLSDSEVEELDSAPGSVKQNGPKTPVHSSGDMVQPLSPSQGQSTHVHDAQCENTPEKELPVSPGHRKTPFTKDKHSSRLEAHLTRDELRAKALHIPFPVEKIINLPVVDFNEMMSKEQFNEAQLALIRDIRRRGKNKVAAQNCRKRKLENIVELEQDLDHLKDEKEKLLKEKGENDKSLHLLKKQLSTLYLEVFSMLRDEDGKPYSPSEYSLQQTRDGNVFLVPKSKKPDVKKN
How it was run: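 HEK293T cells were seeded and cultured 16 h, then co-transfected by calcium phosphate with 3×ARE-LUC and TK-Renilla. […] Lysates were read by dual-luciferase. Triplicates, at least twice. CD is the concentration that doubles luciferase over basal.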

[2] = target: T2, Nuclear factor erythroid 2-related factor 2 (Mus musculus) (UniProt Q60795); experiment: Activation of Nrf2 transcriptional activity in KEAP1+/+ mouse embryonic fibroblast cells assessed as increase in HMOX1 mRNA levels at 20 uM by RT-qPCR analysis; format: cell-based; details: filed as activator, time 4-24 hrs, TDE = time-dependent effect
T2 sequence (whole entry): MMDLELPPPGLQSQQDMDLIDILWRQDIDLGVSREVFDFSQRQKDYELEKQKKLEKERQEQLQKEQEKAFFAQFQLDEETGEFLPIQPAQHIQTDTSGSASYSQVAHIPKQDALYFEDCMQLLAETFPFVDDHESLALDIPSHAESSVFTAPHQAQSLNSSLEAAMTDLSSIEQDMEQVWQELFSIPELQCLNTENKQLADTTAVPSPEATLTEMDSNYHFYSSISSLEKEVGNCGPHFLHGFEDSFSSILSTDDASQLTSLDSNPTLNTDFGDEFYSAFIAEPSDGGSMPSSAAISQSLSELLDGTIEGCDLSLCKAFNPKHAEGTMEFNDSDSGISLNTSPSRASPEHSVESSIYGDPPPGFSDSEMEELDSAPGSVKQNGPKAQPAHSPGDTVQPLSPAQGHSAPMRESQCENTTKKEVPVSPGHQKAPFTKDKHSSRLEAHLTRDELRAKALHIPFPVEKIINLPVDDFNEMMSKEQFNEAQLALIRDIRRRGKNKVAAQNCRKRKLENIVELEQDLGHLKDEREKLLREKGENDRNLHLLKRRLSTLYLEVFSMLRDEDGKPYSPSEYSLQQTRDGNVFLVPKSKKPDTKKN
How it was run: (§1)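 Keap1+/+ and Keap1–/– MEFs were grown in DMEM with 10% FBS and treated at 20 μM for 4, 8 and 24 h. HMOX1 and NQO1 mRNA measured by qRT-PCR, normalized to β-actin mRNA. n = 4 ± S.E.M., experiments done twice; two-way ANOVA with Bonferroni post hoc.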

[3] = target: T2, Nuclear factor erythroid 2-related factor 2 (Mus musculus); experiment: Activation of Nrf2 transcriptional activity in KEAP1-/- mouse embryonic fibroblast cells assessed as increase in HMOX1 mRNA levels at 20 uM measured upto 24 hrs by RT-qPCR analysis; format: cell-based; details: filed as activator; how it was run: as §1
[4] = Stability in pooled human liver microsomes assessed as intrinsic clearance at 8 uM in presence of NADPH measured upto 60 mins by HPLC-MS analysis; format: ADME, Microsome; details: 1 h
Albumin [5] = target: T3, Albumin (Homo sapiens, UniProt P02768); experiment: Binding affinity to human serum albumin assessed as Stern-Volmer quenching constant by Stern-Volmer plot analysis; format: ADME; details: isolated protein
T3 sequence (P02768 whole entry): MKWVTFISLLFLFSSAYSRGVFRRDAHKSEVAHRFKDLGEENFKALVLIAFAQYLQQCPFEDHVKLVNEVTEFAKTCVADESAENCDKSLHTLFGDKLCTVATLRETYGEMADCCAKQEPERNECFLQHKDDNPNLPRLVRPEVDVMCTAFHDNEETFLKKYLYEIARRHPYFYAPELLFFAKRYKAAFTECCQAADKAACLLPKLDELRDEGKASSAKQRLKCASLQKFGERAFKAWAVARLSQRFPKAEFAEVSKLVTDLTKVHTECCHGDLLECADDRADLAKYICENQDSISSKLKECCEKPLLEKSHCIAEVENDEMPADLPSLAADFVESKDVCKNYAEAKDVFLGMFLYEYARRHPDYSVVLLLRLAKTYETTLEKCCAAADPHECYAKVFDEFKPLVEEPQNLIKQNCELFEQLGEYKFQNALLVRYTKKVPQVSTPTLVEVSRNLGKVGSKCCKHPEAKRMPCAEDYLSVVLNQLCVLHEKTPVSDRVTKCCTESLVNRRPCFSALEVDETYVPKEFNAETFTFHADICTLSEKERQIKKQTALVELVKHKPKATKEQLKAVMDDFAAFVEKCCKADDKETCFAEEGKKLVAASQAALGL

Albumin [6] = target: T3, Albumin; experiment: Binding affinity to human serum albumin assessed as association constant by Scatchard equation; format: ADME; details: isolated protein
Homo sapiens = organism: Homo sapiens; experiment: Selectivity ratio of CD for Nrf2 activation in HEK293T cells to IC50 for inhibition of ROCK2 (unknown origin); format: cell-based
How it was run: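 Ratio of CD to ROCK2 IC50. CD is the concentration doubling ARE-luciferase over basal in transfected HEK293T cells after 16 h. […] Reactions were stopped with orthophosphoric acid and captured on P81 filters.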

[7] = target: T1, Nuclear factor erythroid 2-related factor 2 (Homo sapiens); experiment: Activation of Nrf2 transcriptional activity in human SH-SY5Y cells assessed as induction of accumulation of Nrf2 in nucleus at 20 uM incubated for 30 to 240 mins by Immunoblotting analysis; format: cell-based; details: filed as activator, time 60-240 min, in the assay text read “60 to 240 mins” for “30 to 240 mins”
How it was run: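 SH-SY5Y cells treated at 20 μM for 1, 2 and 4 h. Cytosolic and nuclear fractions were prepared by hypotonic NP-40 lysis followed by a nuclear extraction buffer. […] Duplicate, at least twice.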

[8] = target: T1, Nuclear factor erythroid 2-related factor 2 (Homo sapiens); experiment: Activation of Nrf2 transcriptional activity in human SH-SY5Y cells assessed as increase in HMOX1 mRNA expression at 20 uM by RT-qPCR analysis; format: cell-based; details: filed as activator, time 4-24 hrs, TDE = time-dependent effect
How it was run: (§2)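 SH-SY5Y cells (DMEM/Ham's F12, 10% FBS) were treated at 20 μM for 4, 8 and 24 h. HMOX1 and NQO1 mRNA measured by qRT-PCR, normalized to β-actin mRNA. Mean of n = 4 ± S.E.M., experiments done twice.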

[9] = target: T1, Nuclear factor erythroid 2-related factor 2 (Homo sapiens); experiment: Activation of Nrf2 transcriptional activity in human SH-SY5Y cells assessed as increase in NQO1 mRNA expression at 20 uM by RT-qPCR analysis; format: cell-based; details: filed as activator, time 4-24 hrs, TDE = time-dependent effect; how it was run: as §2
[10] = target: T1, Nuclear factor erythroid 2-related factor 2 (Homo sapiens); experiment: Activation of Nrf2 transcriptional activity in human SH-SY5Y cells assessed as increase in HO-1 protein levels at 20 uM incubated for 24 hrs by immunoblot analysis; format: cell-based; details: filed as activator
How it was run: (§3)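 SH-SY5Y cells exposed to 20 μM for 4, 8 and 24 h. […] Densitometry normalized to β-actin. Duplicate, at least twice; one-way ANOVA with Tukey post-test.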

[11] = target: T1, Nuclear factor erythroid 2-related factor 2 (Homo sapiens); experiment: Activation of Nrf2 transcriptional activity in human SH-SY5Y cells assessed as increase in NQO1 protein levels at 20 uM incubated for 24 hrs by immunoblot analysis; format: cell-based; details: filed as activator; how it was run: as §3
[12] = target: T2, Nuclear factor erythroid 2-related factor 2 (Mus musculus); experiment: Activation of Nrf2 transcriptional activity in KEAP1+/+ mouse embryonic fibroblast cells assessed as increase in NQO1 mRNA levels at 20 uM by RT-qPCR analysis; format: cell-based; details: filed as activator, time 4-24 hrs, TDE = time-dependent effect; how it was run: as §1
[13] = target: Keap1/Nrf2 (Homo sapiens) (UniProt Q16236+Q14145); experiment: Inhibition of Nrf2 (unknown origin)/KEAP1 (unknown origin) protein-protein interaction by measuring inflection temperature at 100 uM by differential scanning fluorimetry; format: protein assay
Keap1/Nrf2 (Homo sapiens), sequence (Q14145 whole entry, looked up, one chain of several): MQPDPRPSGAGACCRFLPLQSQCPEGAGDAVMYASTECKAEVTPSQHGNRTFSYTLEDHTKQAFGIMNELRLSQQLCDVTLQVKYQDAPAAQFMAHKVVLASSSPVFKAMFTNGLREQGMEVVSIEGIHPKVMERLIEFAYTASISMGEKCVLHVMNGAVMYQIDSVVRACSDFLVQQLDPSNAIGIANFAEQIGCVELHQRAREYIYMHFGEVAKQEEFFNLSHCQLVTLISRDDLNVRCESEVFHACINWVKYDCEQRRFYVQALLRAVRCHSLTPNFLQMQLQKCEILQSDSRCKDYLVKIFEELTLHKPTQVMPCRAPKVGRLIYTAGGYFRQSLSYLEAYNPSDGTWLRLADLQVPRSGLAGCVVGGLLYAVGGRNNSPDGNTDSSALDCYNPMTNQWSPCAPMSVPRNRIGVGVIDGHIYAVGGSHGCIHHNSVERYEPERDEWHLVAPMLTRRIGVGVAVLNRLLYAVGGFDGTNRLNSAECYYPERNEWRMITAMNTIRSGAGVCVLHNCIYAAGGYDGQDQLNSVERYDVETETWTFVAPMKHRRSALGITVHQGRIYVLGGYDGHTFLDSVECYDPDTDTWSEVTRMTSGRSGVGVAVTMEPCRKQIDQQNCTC

[14] = target: T1, Nuclear factor erythroid 2-related factor 2 (Homo sapiens); experiment: Induction of Nrf2 signalling pathway in human lymphoblast assessed as increase in Nrf2 protein level at 20 uM measured after 24 hrs by immunoblot analysis; format: cell-based; details: Lymphoblastoid cell, filed as activator
[15] = target: T1, Nuclear factor erythroid 2-related factor 2 (Homo sapiens); experiment: Induction of Nrf2 signalling pathway in human lymphoblast assessed as increase in HMOX1 mRNA level at 20 uM measured after 24 hrs by RT-qPCR analysis; format: cell-based; details: Lymphoblastoid cell, filed as activator
How it was run: (§4)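 EBV-immortalized lymphoblastoid lines from controls, sALS and SOD1-ALS patients were grown in RPMI-1640 with 10% FBS. They were seeded at 1 × 10^6 cells/mL, serum-starved 12 h, then treated at 20 μM for 24 h. HMOX1 and NQO1 mRNA measured by qRT-PCR, normalized to β-actin mRNA. n = 6–7 controls, 5–6 sALS, 4 SOD1-ALS, ± S.E.M.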

[16] = target: T1, Nuclear factor erythroid 2-related factor 2 (Homo sapiens); experiment: Induction of Nrf2 signalling pathway in human lymphoblast assessed as increase in HMOX1 protein level at 20 uM measured after 24 hrs by immunoblot analysis; format: cell-based; details: Lymphoblastoid cell, filed as activator
[17] = target: T1, Nuclear factor erythroid 2-related factor 2 (Homo sapiens); experiment: Induction of Nrf2 signalling pathway in human lymphoblast assessed as increase in NQO1 protein level at 20 uM measured after 24 hrs by immunoblot analysis; format: cell-based; details: Lymphoblastoid cell, filed as activator
[18] = target: T1, Nuclear factor erythroid 2-related factor 2 (Homo sapiens); experiment: Induction of Nrf2 signalling pathway in human lymphoblast assessed as increase in NQO1 mRNA level at 20 uM measured after 24 hrs by RT-qPCR analysis; format: cell-based; details: Lymphoblastoid cell, filed as activator; how it was run: as §4
[19] = target: T1, Nuclear factor erythroid 2-related factor 2 (Homo sapiens); experiment: Induction of Nrf2 signalling pathway in ALS patient derived human lymphoblasts harboring SOD1 mutation assessed as increase in HMOX1 protein level at 20 uM measured after 24 hrs by immunoblot analysis; format: cell-based; details: Lymphoblastoid cell, filed as activator
[20] = target: T1, Nuclear factor erythroid 2-related factor 2 (Homo sapiens); experiment: Induction of Nrf2 signalling pathway in ALS patient derived human lymphoblasts harboring SOD1 mutation assessed as increase in NQO1 protein level at 20 uM measured after 24 hrs by immunoblot analysis; format: cell-based; details: Lymphoblastoid cell, filed as activator
[21] = target: T1, Nuclear factor erythroid 2-related factor 2 (Homo sapiens); experiment: Induction of Nrf2 signalling pathway in ALS patient derived human lymphoblasts harboring SOD1 mutation assessed as increase in HMOX1 mRNA level at 20 uM measured after 24 hrs by RT-qPCR analysis; format: cell-based; details: Lymphoblastoid cell, filed as activator; how it was run: as §4
[22] = target: T1, Nuclear factor erythroid 2-related factor 2 (Homo sapiens); experiment: Induction of Nrf2 signalling pathway in ALS patient derived human lymphoblasts harboring SOD1 mutation assessed as increase in NQO1 mRNA level at 20 uM measured after 24 hrs by RT-qPCR analysis; format: cell-based; details: Lymphoblastoid cell, filed as activator; how it was run: as §4
[23] = target: Rho-associated protein kinase 2 (Homo sapiens, UniProt O75116); experiment: Inhibition of ROCK2 (unknown origin) using KEAKEKRQEQIAKRRRLSSLRASTSKSGGSQK-peptide as substrate incubated for 30 mins in presence of [gamma-33P]-ATP
Rho-associated protein kinase 2, sequence (O75116 whole entry): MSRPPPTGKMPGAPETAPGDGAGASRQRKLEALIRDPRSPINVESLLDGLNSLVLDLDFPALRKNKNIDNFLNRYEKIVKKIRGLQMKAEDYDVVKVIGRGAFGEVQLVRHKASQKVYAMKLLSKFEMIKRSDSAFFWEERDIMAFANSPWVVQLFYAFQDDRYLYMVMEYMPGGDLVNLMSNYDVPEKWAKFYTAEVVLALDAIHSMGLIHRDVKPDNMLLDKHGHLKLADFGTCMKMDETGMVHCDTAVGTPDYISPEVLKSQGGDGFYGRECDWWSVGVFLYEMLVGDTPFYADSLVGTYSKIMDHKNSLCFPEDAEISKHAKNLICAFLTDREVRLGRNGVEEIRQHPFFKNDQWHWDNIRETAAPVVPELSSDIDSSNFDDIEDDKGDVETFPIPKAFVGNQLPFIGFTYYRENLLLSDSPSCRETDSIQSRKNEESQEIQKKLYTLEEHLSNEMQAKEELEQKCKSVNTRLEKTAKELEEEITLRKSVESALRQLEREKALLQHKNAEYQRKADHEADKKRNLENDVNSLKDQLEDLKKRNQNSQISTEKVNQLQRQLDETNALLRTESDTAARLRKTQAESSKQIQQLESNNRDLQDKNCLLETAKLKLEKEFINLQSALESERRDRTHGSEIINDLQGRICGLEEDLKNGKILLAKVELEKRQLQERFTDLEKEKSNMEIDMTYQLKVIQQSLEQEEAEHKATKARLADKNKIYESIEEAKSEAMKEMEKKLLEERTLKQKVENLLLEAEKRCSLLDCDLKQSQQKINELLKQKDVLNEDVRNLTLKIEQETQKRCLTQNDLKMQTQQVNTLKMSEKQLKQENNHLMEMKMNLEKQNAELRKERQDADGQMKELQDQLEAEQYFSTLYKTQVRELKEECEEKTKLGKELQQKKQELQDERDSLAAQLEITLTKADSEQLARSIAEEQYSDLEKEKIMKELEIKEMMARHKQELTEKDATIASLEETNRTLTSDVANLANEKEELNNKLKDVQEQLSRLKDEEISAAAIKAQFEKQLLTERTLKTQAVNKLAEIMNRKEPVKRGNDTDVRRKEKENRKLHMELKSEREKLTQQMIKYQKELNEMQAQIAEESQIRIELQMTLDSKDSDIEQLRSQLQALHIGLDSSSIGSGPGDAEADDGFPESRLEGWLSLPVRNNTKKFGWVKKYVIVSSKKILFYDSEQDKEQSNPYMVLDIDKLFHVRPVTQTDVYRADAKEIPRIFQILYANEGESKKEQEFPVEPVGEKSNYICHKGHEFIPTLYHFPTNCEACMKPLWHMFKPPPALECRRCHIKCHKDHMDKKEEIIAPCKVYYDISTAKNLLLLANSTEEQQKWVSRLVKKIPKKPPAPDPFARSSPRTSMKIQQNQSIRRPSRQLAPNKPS

## O=C(CCc1ccc(O)c(O)c1)N1CCCN(S(=O)(=O)c2cccc3cnccc23)CC1
[1]
  Activity: Dde
[2]
  Activity: Tde
[3]
  Activity: Active
[4]
  CLint: 15.3 µL/min/mg
Albumin [5]
  KSV: 1.68 10^5L/mol
Albumin [6]
  ka: 7.94 10^5L/mol
Homo sapiens
  Selectivity ratio: 1.4
[7]
  Activity: Active
[8]
  Activity: Tde
[9]
  Activity: Tde
[10]
  Activity: Active
[11]
  Activity: Active
[12]
  Activity: Tde
[13]
  deltaT: 0.2 °C
[14]
  Activity: Active
[15]
  Activity: Active
[16]
  Activity: Active
[17]
  Activity: Active
[18]
  Activity: Active
[19]
  Activity: Active
[20]
  Activity: Active
[21]
  Activity: Active
[22]
  Activity: Active

## O=C(CCc1ccc(O)c(O)c1)N1CCN(S(=O)(=O)c2cccc3cnccc23)CC1
[1]
  Activity: Dde
Homo sapiens
  Selectivity ratio: 46.9

## COc1cc(CCC(=O)N2CCN(S(=O)(=O)c3cccc4cnccc34)CC2)ccc1O
[23]
  IC50: > 10 µM

## O=C(/C=C/c1ccc(O)c(O)c1)N1CCCN(S(=O)(=O)c2cccc3cnccc23)CC1
[1]
  Activity: Dde
Homo sapiens
  Selectivity ratio: 5.2
